Laboratory results: ChEMBL document CHEMBL1123145, “Synthesis of pyrrolizidine alkaloids indicine, intermedine, lycopsamine, and analogues and their N-oxides. Potential antitumor agents” (1985)

Assays:
Format in all cases: functional, Mus musculus
P388 [1] = assay: Number of Survivors determined for antitumor activity against P388 Lymphocytic Leukemia system on day 5 at a dose of 192 mg/kg (6 out of 6)
P388 [2] = assay: Number of Survivors determined for antitumor activity against P388 Lymphocytic Leukemia system on day 5 at a dose of 24 mg/kg (6 out of 6)
P388 [3] = assay: Survival rate of the animals determined for antitumor activity against P388 Lymphocytic Leukemia system at a dose of 192 mg/kg
P388 [4] = assay: Survival rate of the animals determined for antitumor activity against P388 Lymphocytic Leukemia system at a dose of 24 mg/kg
P388 [5] = assay: Number of Survivors determined for antitumor activity against P388 Lymphocytic Leukemia system on day 5 at a dose of 48 mg/kg (6 out of 6)
P388 [6] = assay: Weight difference observed in survivors treated for antitumor activity against P388 Lymphocytic Leukemia system at a dose of 192 mg/kg
P388 [7] = assay: Weight difference observed in survivors treated for antitumor activity against P388 Lymphocytic Leukemia system at a dose of 96 mg/kg
P388 [8] = assay: Survival rate of the animals determined for antitumor activity against P388 Lymphocytic Leukemia system at a dose of 48 mg/kg
P388 [9] = assay: Weight difference observed in survivors treated for antitumor activity against P388 Lymphocytic Leukemia system at a dose of 24 mg/kg
P388 [10] = assay: Weight difference observed in survivors treated for antitumor activity against P388 Lymphocytic Leukemia system at a dose of 48 mg/kg
P388 [11] = assay: Number of Survivors determined for antitumor activity against P388 Lymphocytic Leukemia system on day 5 at a dose of 96 mg/kg(6 out of 6)
P388 [12] = assay: Survival rate of the animals determined for antitumor activity against P388 Lymphocytic Leukemia system at a dose of 96 mg/kg
P388 [13] = assay: Number of Survivors determined for antitumor activity against P388 Lymphocytic Leukemia system on day 5 at a dose of 1600 mg/kg (Group I) (6 out of 6)
P388 [14] = assay: Number of Survivors determined for antitumor activity against P388 Lymphocytic Leukemia system on day 5 at a dose of 1600 mg/kg (Group II)(6 out of 6)
P388 [15] = assay: Number of Survivors determined for antitumor activity against P388 Lymphocytic Leukemia system on day 5 at a dose of 1600 mg/kg (Group III)(5 out of 6)
P388 [16] = assay: Number of Survivors determined for antitumor activity against P388 Lymphocytic Leukemia system on day 5 at a dose of 1600 mg/kg (Group IV)(5 out of 6)
P388 [17] = assay: Number of Survivors determined for antitumor activity against P388 Lymphocytic Leukemia system on day 5 at a dose of 200 mg/kg (Group I)(6 out of 6)
P388 [18] = assay: Number of Survivors determined for antitumor activity against P388 Lymphocytic Leukemia system on day 5 at a dose of 200 mg/kg (Group II)(6 out of 6)
P388 [19] = assay: Number of Survivors determined for antitumor activity against P388 Lymphocytic Leukemia system on day 5 at a dose of 200 mg/kg (Group IV)(6 out of 6)
P388 [20] = assay: Survival rate of the animals determined for antitumor activity against P388 Lymphocytic Leukemia system at a dose of 400 mg/kg (Group III)
In short: (§1)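 P388 lymphocytic leukemia screen run in separate test groups (I–IV). Each group includes its own indicine N-oxide internal control, listed as the group's first entry. Survival and survivor weight change are read against that control. Material was limited, so some analogues were screened up to about 200 mg/kg maximum.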

P388 [21] = assay: Survival rate of the animals determined for antitumor activity against P388 Lymphocytic Leukemia system at a dose of 1600 mg/kg (Group I)
P388 [22] = assay: Weight difference observed in survivors treated for antitumor activity against P388 Lymphocytic Leukemia system at a dose of 800 mg/kg (Group I)
P388 [23] = assay: Weight difference observed in survivors treated for antitumor activity against P388 Lymphocytic Leukemia system at a dose of 800 mg/kg (Group II)
P388 [24] = assay: Weight difference observed in survivors treated for antitumor activity against P388 Lymphocytic Leukemia system at a dose of 800 mg/kg (Group III)
P388 [25] = assay: Weight difference observed in survivors treated for antitumor activity against P388 Lymphocytic Leukemia system at a dose of 800 mg/kg (Group IV)
P388 [26] = assay: Survival rate of the animals determined for antitumor activity against P388 Lymphocytic Leukemia system at a dose of 1600 mg/kg (Group II)
P388 [27] = assay: Survival rate of the animals determined for antitumor activity against P388 Lymphocytic Leukemia system at a dose of 200 mg/kg (Group I)
P388 [28] = assay: Survival rate of the animals determined for antitumor activity against P388 Lymphocytic Leukemia system at a dose of 200 mg/kg (Group II); in short: as §1
P388 [29] = assay: Survival rate of the animals determined for antitumor activity against P388 Lymphocytic Leukemia system at a dose of 200 mg/kg (Group III); in short: as §1
P388 [30] = assay: Survival rate of the animals determined for antitumor activity against P388 Lymphocytic Leukemia system at a dose of 200 mg/kg (Group IV); in short: as §1
P388 [31] = assay: Survival rate of the animals determined for antitumor activity against P388 Lymphocytic Leukemia system at a dose of 400 mg/kg (Group I); in short: as §1
P388 [32] = assay: Survival rate of the animals determined for antitumor activity against P388 Lymphocytic Leukemia system at a dose of 400 mg/kg (Group II); in short: as §1
P388 [33] = assay: Number of Survivors determined for antitumor activity against P388 Lymphocytic Leukemia system on day 5 at a dose of 400 mg/kg (Group I)(6 out of 6)
P388 [34] = assay: Number of Survivors determined for antitumor activity against P388 Lymphocytic Leukemia system on day 5 at a dose of 400 mg/kg (Group II)(6 out of 6)
P388 [35] = assay: Number of Survivors determined for antitumor activity against P388 Lymphocytic Leukemia system on day 5 at a dose of 400 mg/kg (Group III)(6 out of 6)
P388 [36] = assay: Number of Survivors determined for antitumor activity against P388 Lymphocytic Leukemia system on day 5 at a dose of 400 mg/kg (Group IV)(6 out of 6)
P388 [37] = assay: Weight difference observed in survivors treated for antitumor activity against P388 Lymphocytic Leukemia system at a dose of 200 mg/kg (Group I); in short: as §1
P388 [38] = assay: Weight difference observed in survivors treated for antitumor activity against P388 Lymphocytic Leukemia system at a dose of 200 mg/kg (Group II); in short: as §1
P388 [39] = assay: Weight difference observed in survivors treated for antitumor activity against P388 Lymphocytic Leukemia system at a dose of 200 mg/kg (Group III); in short: as §1
P388 [40] = assay: Weight difference observed in survivors treated for antitumor activity against P388 Lymphocytic Leukemia system at a dose of 200 mg/kg (Group IV); in short: as §1
P388 [41] = assay: Survival rate of the animals determined for antitumor activity against P388 Lymphocytic Leukemia system at a dose of 400 mg/kg (Group IV); in short: as §1
P388 [42] = assay: Weight difference observed in survivors treated for antitumor activity against P388 Lymphocytic Leukemia system at a dose of 400 mg/kg (Group I); in short: as §1
P388 [43] = assay: Weight difference observed in survivors treated for antitumor activity against P388 Lymphocytic Leukemia system at a dose of 400 mg/kg (Group II); in short: as §1
P388 [44] = assay: Weight difference observed in survivors treated for antitumor activity against P388 Lymphocytic Leukemia system at a dose of 400 mg/kg (Group III); in short: as §1
P388 [45] = assay: Weight difference observed in survivors treated for antitumor activity against P388 Lymphocytic Leukemia system at a dose of 400 mg/kg (Group IV); in short: as §1
P388 [46] = assay: Weight difference observed in survivors treated for antitumor activity against P388 Lymphocytic Leukemia system at a dose of 1600 mg/kg (Group I); in short: as §1
P388 [47] = assay: Weight difference observed in survivors treated for antitumor activity against P388 Lymphocytic Leukemia system at a dose of 1600 mg/kg (Group III); in short: as §1
P388 [48] = assay: Number of Survivors determined for antitumor activity against P388 Lymphocytic Leukemia system on day 5 at a dose of 800 mg/kg (Group I)(6 out of 6)
P388 [49] = assay: Number of Survivors determined for antitumor activity against P388 Lymphocytic Leukemia system on day 5 at a dose of 800 mg/kg (Group II)(6 out of 6)
P388 [50] = assay: Number of Survivors determined for antitumor activity against P388 Lymphocytic Leukemia system on day 5 at a dose of 800 mg/kg (Group III)(6 out of 6)
P388 [51] = assay: Number of Survivors determined for antitumor activity against P388 Lymphocytic Leukemia system on day 5 at a dose of 800 mg/kg (Group IV)(6 out of 6)
P388 [52] = assay: Survival rate of the animals determined for antitumor activity against P388 Lymphocytic Leukemia system at a dose of 800 mg/kg (Group I); in short: as §1
P388 [53] = assay: Survival rate of the animals determined for antitumor activity against P388 Lymphocytic Leukemia system at a dose of 800 mg/kg (Group II); in short: as §1
P388 [54] = assay: Survival rate of the animals determined for antitumor activity against P388 Lymphocytic Leukemia system at a dose of 800 mg/kg (Group III); in short: as §1
P388 [55] = assay: Survival rate of the animals determined for antitumor activity against P388 Lymphocytic Leukemia system at a dose of 800 mg/kg (Group IV); in short: as §1
P388 [56] = assay: Weight difference observed in survivors treated for antitumor activity against P388 Lymphocytic Leukemia system at a dose of 1600 mg/kg (Group II); in short: as §1
P388 [57] = assay: Weight difference observed in survivors treated for antitumor activity against P388 Lymphocytic Leukemia system at a dose of 1600 mg/kg (Group IV); in short: as §1
P388 [58] = assay: Number of Survivors determined for antitumor activity against P388 Lymphocytic Leukemia system on day 5 at a dose of 200 mg/kg (Group III)(6 out of 6)

## CC(C)C(O)(C(=O)OCC1=CC[N+]2([O-])CC[C@@H](O)C12)C(C)O (stereo in doubt; form 3)
P388 [1]
  Survivors: 6
P388 [2]
  Survivors: 6
P388 [3]
  T/C: 109%
P388 [4]
  T/C: 100%
P388 [5]
  Survivors: 6
P388 [6]
  T-C: -1.1
P388 [7]
  T-C: -0.1
P388 [8]
  T/C: 105%
P388 [9]
  T-C: -0.1
P388 [10]
  T-C: -0.4
P388 [11]
  Survivors: 6
P388 [12]
  T/C: 107%

## CC(C)[C@](O)(C(=O)OCC1=CC[N+]2([O-])CC[C@@H](O)[C@@H]12)[C@H](C)O (stereo partly drawn) [INDICINE N-OXIDE]
P388 [13]
  Survivors: 6
P388 [14]
  Survivors: 6
P388 [15]
  Survivors: 5
P388 [16]
  Survivors: 5
P388 [17]
  Survivors: 6
P388 [18]
  Survivors: 6
P388 [19]
  Survivors: 6
P388 [20]
  T/C: 191%
P388 [21]
  T/C: 142%
P388 [22]
  T-C: -3.2
P388 [23]
  T-C: -3.3
P388 [24]
  T-C: -4.7
P388 [25]
  T-C: -2.6
P388 [26]
  T/C: 117%
P388 [27]
  T/C: 133%
P388 [28]
  T/C: 120%
P388 [29]
  T/C: 170%
P388 [30]
  T/C: 140%
P388 [31]
  T/C: 151%
P388 [32]
  T/C: 145%
P388 [33]
  Survivors: 6
P388 [34]
  Survivors: 6
P388 [35]
  Survivors: 6
P388 [36]
  Survivors: 6
P388 [37]
  T-C: -1.6
P388 [38]
  T-C: -0.5
P388 [39]
  T-C: -2.9
P388 [40]
  T-C: -0.7
P388 [41]
  T/C: 146%
P388 [42]
  T-C: -1.6
P388 [43]
  T-C: -1.9
P388 [44]
  T-C: -4.3
P388 [45]
  T-C: -1.7
P388 [46]
  T-C: -2.2
P388 [47]
  T-C: -5.8
P388 [48]
  Survivors: 6
P388 [49]
  Survivors: 6
P388 [50]
  Survivors: 6
P388 [51]
  Survivors: 6
P388 [52]
  T/C: 160%
P388 [53]
  T/C: 200%
P388 [54]
  T/C: 200%
P388 [55]
  T/C: 112%
P388 [56]
  T-C: -3.7
P388 [57]
  T-C: -2.9
P388 [58]
  Survivors: 6
